# An excerpt weighted towards active compounds, which were near 1.1% of everything screened.
# LYPLA1 counter – LYPLA1 (human) inhibition in PME1 counter-screen | inhibition, % at 5.9 µM | 320,000 compounds, 0.16% hits | O75608 | recombinant LYPLA1, FP-Rh probe fluorescence polarization | AID 2174;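 active = inhibition above the mean of all tested compounds plus 3 SD, set per campaign, cut at about 14% in these data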;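 also: inhibitors block serine hydrolase probe labeling of LYPLA1 so polarization falls; 0% = enzyme with DMSO and 100% = wells lacking LYPLA1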
# proCasp3 act – activates human procaspase-3 | recombinant procaspase-3 D3A, Ac-DEVD-pNA absorbance 405 nm | AID 463141 | activation, % at 8.5 µM | P42574 | 330,000 compounds, 0.11% hits;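 active = activation above the mean of all tested compounds plus 3 SD, cut at about 21% in these data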;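 also: 0% = DMSO alone and 100% = DMSO wells spiked with extra 5 µM PC-3 D3A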
# Target sequence (P42574 whole entry D9A/D28A/D175A): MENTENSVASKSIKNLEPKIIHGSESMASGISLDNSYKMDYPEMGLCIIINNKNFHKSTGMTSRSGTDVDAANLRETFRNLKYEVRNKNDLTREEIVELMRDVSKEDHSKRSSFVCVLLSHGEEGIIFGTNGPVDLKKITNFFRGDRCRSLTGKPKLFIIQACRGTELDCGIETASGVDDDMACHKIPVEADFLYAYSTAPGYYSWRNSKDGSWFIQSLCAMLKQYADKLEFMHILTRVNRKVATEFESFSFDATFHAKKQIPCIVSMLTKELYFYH
#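 System: Procaspase-3 D3A mutant. Medium: Zinc-free 300 mM NaCl, 50 mM HEPES, 0.01% Triton X-100. Schedule: 1 h preincubation plus 2 h reaction at 25 °C. Measured by: 405 nm absorbance of p-nitroaniline, reads at 0 and 120 min. Read-out: percent activation relative to control range.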
# proCasp7 act – counter-screen for procaspase-3 activators: activators of human procaspase-7; AID 463210; P55210; recombinant procaspase-7, Ac-DEVD-pNA absorbance 405 nm; D23A/D198A/D206A triple mutant, cannot self-cleave; scale: DMSO 0, 5 µM enzyme 100; 330,000 compounds, 0.093% hits; activation, % at 8.5 µM;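 active = percent activation above the screen-wide mean plus 3 SD, cut at about 25% in these data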
#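 Material: Procaspase-7 triple mutant (PC-7 D3A) | Quantity: 2 µM procaspase-7 mutant as dispensed | Reagent: DEVD-pNA substrate | Times: 1 h preincubation, 2 h reaction | Technique: 405 nm absorbance of p-nitroaniline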
# LYPLA2 counter – counter-screen for PME1 inhibitors: inhibitors of human LYPLA2 | O95372 | recombinant LYPLA2, FP-Rh probe fluorescence polarization | inhibition, % at 5.9 µM | 320,000 compounds, 0.38% hits;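 active = inhibition above the screen-wide mean plus 3 SD, limit set per campaign, cut at about 26% in these data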;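 also: 0% = LYPLA2 with DMSO and 100% = wells lacking LYPLA2 enzyme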
# Target sequence (O95372 whole entry, looked up): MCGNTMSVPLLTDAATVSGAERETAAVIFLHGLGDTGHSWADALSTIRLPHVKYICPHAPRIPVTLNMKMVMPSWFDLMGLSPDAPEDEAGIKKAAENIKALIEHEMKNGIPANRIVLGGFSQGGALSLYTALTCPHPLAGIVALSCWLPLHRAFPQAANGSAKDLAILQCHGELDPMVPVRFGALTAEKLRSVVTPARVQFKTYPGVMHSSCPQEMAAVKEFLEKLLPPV
# PREPL inh – inhibits the human prolyl oligopeptidase-like enzyme. recombinant PREPL, fluorescence polarization activity-based probe. AID 2751. inhibition, % at 5.96 µM. Q4J6C6. 320,000 compounds, 0.68% hits;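 also: 0% = enzyme with DMSO and 100% = wells lacking enzyme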
# PREPL confirm – human PREPL inhibition, confirmation; shares compounds with PREPL inh; AID 2803; recombinant PREPL, fluorescence polarization activity probe; 2,000 compounds, 67% hits; inhibition, % at 5.96 µM;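 also: 0% = protein with DMSO and 100% = wells lacking protein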
# Starred values were filed as active, the others as inactive; · = no result given. Rule as the data show it, unless noted: active = inhibition above about 43%; inactive = the rest.
SMILES,LYPLA1 counter,proCasp3 act,proCasp7 act,LYPLA2 counter,PREPL inh,PREPL confirm
O=C(CSc1nnc(COc2ccc(Cl)cc2)o1)NC1CC2CCC1C2 (stereo not drawn),-2,-1,-3,-2,46*,36
CCOC(=O)N1CCN(C(=O)CCCn2c(=O)[nH]c3ccccc3c2=O)CC1,2,7,3,6,12,·
CCN1CCc2nc3sc(C(=O)N4CCc5ccccc5C4)c(N)c3cc2C1,0,-14,-11,7,65*,48*
C#CCOCCOCCOCCNc1nc(N2CCN(C(=O)CCCCCCCCCCNC(=O)[C@H](CCCCN)n3cc(CCO)nn3)CC2)nc(N2CCN(C(=O)CCCCCCCCCCNC(=O)[C@H](CCCN=C(N)N)n3cc(C[C@@H](C)CC)nn3)CC2)n1,-6,-5,-11,-11,56*,57*
O=[N+]([O-])c1ccc(N2CCN(c3cccc(Cl)c3)CC2)cn1,-2,-8,-10,-3,47*,38
C#CCOCCOCCOCCNc1nc(N2CCN(C(=O)CCCCCCCCCCNC(=O)[C@H](CCCCN)n3cc(C)nn3)CC2)nc(N2CCN(C(=O)CCCCCCCCCCNC(=O)[C@@H]([C@H](C)CC)n3cc(CCCCCN)nn3)CC2)n1,-5,7,1,13,52*,45*
CC(=O)NC1=C(Nc2ccc(N(C)C)cc2)C(=O)c2ccccc2C1=O,-2,-2,-6,-2,49*,39
O=C(C1CC(=O)N(c2ccc(Cl)cc2)C1)N1CCN(Cc2ccc3c(c2)OCO3)CC1 (stereo not drawn),4,6,2,9,26,·
COc1cc(/C=C2/C(=O)NN(c3cccc(C)c3)C2=O)ccc1OC(=O)c1ccco1,-1,-6,6,9,56*,38
CC1=NN(c2ccc(C(=O)O)cc2)C(=O)/C1=C\c1ccc(OC(=O)c2cccs2)cc1,-1,-3,7,8,45*,62*
O=C(/C=C/c1cccc([N+](=O)[O-])c1)NCCSc1ccccc1,2,-2,7,5,46*,41
COc1ccc(CCC(=O)OCC(=O)Nc2sccc2C(N)=O)cc1OC,·,0,13,·,48*,39
Cc1c(C(=O)O)sc2nc(C)n(C)c(=O)c12,-2,4,1,-4,10,·
O=C(NCc1ccccc1F)c1ccncc1,-4,4,-3,4,2,·
CN(C)c1ncc(S(=O)(=O)c2ccccc2)c(N)n1,-5,-2,-5,-7,3,·
CC(C)OC(=O)c1cc2c(ccn2C)n1CC(=O)N1CCC(Cc2ccccc2)CC1,-1,2,-1,7,44*,38
Oc1ccc(C2=Nn3c(nnc3-c3ccco3)SC2)cc1O,-3,-7,-14,10,44*,32
COc1ccc(NC(=O)CC2SC(=N)N(c3ccccc3)C2=O)c(OC)c1 (stereo not drawn),-1,1,1,4,12,·
CCCC(=O)c1ccc(N2CCN(C(=O)c3ccccc3)CC2)c(F)c1,4,14,3,16,-1,·
Nc1cc(OCC(F)(F)F)cc([N+](=O)[O-])c1,-1,-1,11,14,4,·
Cc1ccn2c(Nc3ccccc3)c(-c3ccccn3)nc2c1,-1,-24,4,-3,67*,63*
Nc1cc(N)cc(-c2nc3ccccc3[nH]2)c1,-9,0,10,-9,49*,13
S=C(Nc1ccc(N2CCOCC2)cc1)Nc1ccc2nc(-c3ccco3)c(-c3ccco3)nc2c1,-3,-22,-16,4,46*,22
Cc1ccc(-c2csc(=Nc3cccnc3)n2CCCn2ccnc2)cc1C,-1,3,-9,-1,47*,57*
COCC(=O)N(C)C[C@H]1N[C@@](C)(C(=O)OC)[C@H]2C(=O)N(C)C(=O)[C@@H]12,·,1,0,·,17,·
SMILES,LYPLA1 counter,proCasp3 act,proCasp7 act,LYPLA2 counter,PREPL inh,PREPL confirm
CN(C(=O)CN1C(=O)NC(c2ccccc2)(c2ccccc2)C1=O)C1CCS(=O)(=O)C1 (stereo not drawn),-1,-7,5,6,1,·
Cc1ccc(N=Cc2cccc(O)c2O)c(C)c1,-2,-14,-18,2,56*,7
Nc1ncc(Br)cc1S(=O)(=O)N1CCCCCC1,-2,3,-1,5,5,·
O=c1c(O)cccc2cc(O)c(O)c(O)c12,-12,-15,-36,13,63*,37
CC(=O)N1c2ccc(S(=O)(=O)NCC3CCC(C(=O)NCc4ccc(C)o4)CC3)cc2CC1C (stereo not drawn),2,2,1,0,6,·
CSc1ccc(NC(=O)NCCCN2CCN(c3ccccc3F)CC2)cc1,0,6,6,-1,43*,42
CC(=O)Nc1cc(OC(=O)c2ccco2)cc(OC(=O)c2ccco2)c1,-3,12,5,0,50*,37
NC1=NC[C@H](Cc2ccccc2)N1CCCCC1CCCCC1,-1,-1,-2,2,-2,·
Cn1c(=O)c2c(ncn2CC(=O)N/N=C/C=C/c2ccccc2)n(C)c1=O,0,-2,13,4,12,·
Cc1ccn2c(Nc3ccccc3C)c(-c3ccccn3)nc2c1,4,-1,-6,8,52*,41
COc1ccc(S(=O)(=O)N2CCOC2CNC(=O)C(=O)NCc2ccccc2Cl)cc1 (stereo not drawn),2,-3,4,22,-1,·
COc1ccc(CCNC(=O)c2cc([N+](=O)[O-])ccc2N2CCOCC2)cc1,1,4,0,0,6,·
COc1ccc(COCC(O)CN2CCC(CN3C(=O)c4cccc5cccc(c45)C3=O)CC2)cc1OC (stereo not drawn),3,-4,2,5,24,·
CCC(CO)Oc1cc(NCc2ccc(Cl)cc2)c2ncn(C(C)C)c2c1 (stereo not drawn),·,5,12,·,48*,23
CCC[C@@H](CN1CCC[C@H]1CN1C(N)=NC[C@H]1C(C)C)N1C[C@@H](Cc2ccccc2)N(CCCC2CCCC2)C1=N,·,-9,15,·,57*,55*
Cc1ccc(NC(=O)NNC(=O)C2CC(c3cccnc3)=NO2)cc1 (stereo not drawn),3,9,-13,-2,-13,·
O=c1[nH]c2ccc(NCc3ccccc3OCc3ccc(Cl)cc3)cc2[nH]1,3,-15,-8,7,72*,73*
CCOC(=O)N1CCN(CCC(=O)Nc2ccc(OC)cc2OC)CC1,5,0,3,1,15,·
